Experimental data published in ChEMBL document CHEMBL4428067, “Drug Discovery against Psoriasis: Identification of a New Potent FMS-like Tyrosine Kinase 3 (FLT3) Inhibitor, 1-(4-((1H-Pyrazolo[3,4-d]pyrimidin-4-yl)oxy)-3-fluorophenyl)-3-(5-(tert-butyl)isoxazol-3-yl)urea, That Showed Potent Activity in a Psoriatic Animal Model” (J Med Chem, 2016).
The source made the active and inactive calls. The calls are words filed in the database; no cut-off is given here.

Columns and labels:
Mus musculus [1] = species on record: Mus musculus; assay: Antipsoriatic activity in K14-VEGF transgenic mouse model of psoriasis assessed as lower right quadrant DC cells expressing FLT3 and CD11c in psoriatic plaque lesion at 0.05% applied tropically over lesion for continuous 29 days by flow cytometric analysis (reference value: 8.88%); type: functional
Mus musculus [2] = species on record: Mus musculus; assay: Antipsoriatic activity in K14-VEGF transgenic mouse model of psoriasis assessed as decrease in CD31 expression in psoriatic lesion at 0.05% applied tropically over lesion for continuous 29 days by immunohistochemical analysis relative to vehicle control; type: functional; design: scale not given: the % may be the effect or the level left
In short: (§1)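 K14-VEGF mice were treated topically with 0.05% cream or vehicle for 29 days, n=3 per group. Ear skin was paraffin-embedded, cut into 4-µm sections and immunostained. Staining was quantified in 5 random fields, reported as mean ± SD.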

BMDC = assay: Decrease in IFN-gamma level in Balb/c mouse BMDCs at 10 nM treated on day 9 post 9 days of FLT3L-stimulation measured after 12 hrs by ELISA; type: functional, cell-based
In short: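 BALB/c bone marrow cells were plated at 1×10^6/ml in RPMI-1640 with 10% FCS, 10^-4 M 2-ME, pyruvate, antibiotics and FLT3L for 9 days. On day 9, compound in DMSO or 0.1% DMSO was added. After 12 h, supernatant IFN-γ and IL-23 were measured by ELISA. Three independent experiments.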

Mus musculus [3] = species on record: Mus musculus; assay: Antipsoriatic activity in K14-VEGF transgenic mouse model of psoriasis assessed as decrease in CD8 expression in psoriatic lesion at 0.05% applied tropically over lesion for continuous 29 days by immunohistochemical analysis relative to vehicle control; type: functional; design: scale not given: the % may be the effect or the level left; in short: as §1
Mus musculus [4] = species on record: Mus musculus; assay: Antipsoriatic activity in K14-VEGF transgenic mouse model of psoriasis assessed as lower left quadrant DC cells expressing FLT3 and CD11c in psoriatic plaque lesion at 0.05% applied tropically over lesion for continuous 29 days by flow cytometric analysis (reference value: 72.7%); type: functional
Mus musculus [5] = species on record: Mus musculus; assay: Antipsoriatic activity in K14-VEGF transgenic mouse model of psoriasis assessed as lower right quadrant FLT3+/CD11c+/B220+ pDC cells in psoriatic plaque lesion at 0.05% applied tropically over lesion for continuous 29 days by flow cytometric analysis (reference value: 0.52%); type: functional
Mus musculus [6] = species on record: Mus musculus; assay: Antipsoriatic activity in K14-VEGF transgenic mouse model of psoriasis assessed alleviation in lack of granular layer at 0.05% applied tropically over lesion for continuous 29 days by H and E staining method relative to vehicle control; type: functional, organism-based
In short: (§2)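 Homozygous K14-VEGF mice, 3–4 months old, with moderate to serious psoriasis; n=3 per group. Cream with 0.05% compound or vehicle cream smeared on lesions. Head and neck tissue sections taken after 29 days of treatment and HE-stained. Baker pathological score from 5 random fields, given as mean and SD. Epidermal thickness from 8 random fields, given as mean ± SEM.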

[7] = molecular target: T1, Receptor-type tyrosine-protein kinase FLT3 (Mus musculus) (UniProt Q00342); assay: Inhibition of FLT3 in mouse BMDCs assessed as suppression of STAT3 phosphorylation at 10 and 100 nM treated on day 9 post 9 days of FLT3L-stimulation measured after 1 hr by Western blot analysis
T1 sequence (whole entry): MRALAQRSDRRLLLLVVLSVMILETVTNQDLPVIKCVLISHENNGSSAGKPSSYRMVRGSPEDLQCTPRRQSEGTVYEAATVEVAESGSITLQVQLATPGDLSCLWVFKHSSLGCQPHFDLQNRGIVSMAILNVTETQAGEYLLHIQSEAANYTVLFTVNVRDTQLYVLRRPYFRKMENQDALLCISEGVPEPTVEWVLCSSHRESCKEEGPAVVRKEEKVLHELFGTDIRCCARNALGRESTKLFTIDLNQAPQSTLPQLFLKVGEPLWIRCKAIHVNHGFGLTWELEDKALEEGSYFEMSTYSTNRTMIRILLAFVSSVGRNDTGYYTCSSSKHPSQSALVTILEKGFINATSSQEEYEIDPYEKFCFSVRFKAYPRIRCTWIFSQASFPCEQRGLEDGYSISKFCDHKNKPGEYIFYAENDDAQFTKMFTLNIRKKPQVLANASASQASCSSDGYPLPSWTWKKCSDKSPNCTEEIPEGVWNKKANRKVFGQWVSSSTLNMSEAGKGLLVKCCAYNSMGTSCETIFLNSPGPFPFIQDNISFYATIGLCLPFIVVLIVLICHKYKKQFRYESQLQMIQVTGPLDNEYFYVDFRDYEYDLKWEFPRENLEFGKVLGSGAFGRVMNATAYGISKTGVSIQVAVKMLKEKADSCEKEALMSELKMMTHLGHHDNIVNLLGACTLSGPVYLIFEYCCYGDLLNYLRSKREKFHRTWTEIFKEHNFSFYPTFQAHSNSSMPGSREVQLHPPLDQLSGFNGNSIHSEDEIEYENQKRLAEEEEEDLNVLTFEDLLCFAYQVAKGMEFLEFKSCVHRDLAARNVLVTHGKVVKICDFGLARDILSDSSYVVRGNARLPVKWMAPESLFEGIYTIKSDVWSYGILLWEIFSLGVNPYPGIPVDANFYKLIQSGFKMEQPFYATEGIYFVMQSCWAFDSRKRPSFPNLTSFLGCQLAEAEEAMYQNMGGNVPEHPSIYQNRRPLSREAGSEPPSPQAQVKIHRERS
In short: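 Bone marrow cells were cultured 9 days with FLT3L in supplemented RPMI-1640, then exposed to compound or 0.1% DMSO for 1 h on day 9. Whole cells were lysed and immunoblotted with rabbit antibodies to STAT3, STAT5, pSTAT3 and pSTAT5. Three independent experiments.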

[8] = molecular target: T1, Receptor-type tyrosine-protein kinase FLT3 (Mus musculus); assay: Inhibition of FLT3 in Balb/c mouse BMDCs assessed as suppression of FLT3L-induced pDC formation measured as lower right quadrant cells level treated on day 9 post 9 days of FLT3L-stimulation measured after 24 hrs by CD11c PerCP and CD45R/B220 FITC staining based flow cytometric analysis (reference value: 2.8%); design: scale not given: the % may be the effect or the level left
In short: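 BALB/c bone marrow cells were cultured at 1×10^6/ml with FLT3L in supplemented RPMI-1640 for 9 days. Compound in DMSO or 0.1% DMSO was added on day 9 for 24 h. Cells were stained for 30 min with CD11c PerCP plus B220 FITC (pDC: CD11c+ B220+) or MHC II FITC (mDC: CD11c+ MHC II+), then analysed by flow cytometry. Three independent experiments.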

Mus musculus [9] = species on record: Mus musculus; assay: Antipsoriatic activity in K14-VEGF transgenic mouse model of psoriasis assessed as upper left quadrant FLT3+/CD11c+/B220+ pDC cells in psoriatic plaque lesion at 0.05% applied tropically over lesion for continuous 29 days by flow cytometric analysis (reference value: 58.4%); type: functional
Mus musculus [10] = species on record: Mus musculus; assay: Antipsoriatic activity in K14-VEGF transgenic mouse model of psoriasis assessed as lower left quadrant FLT3+/CD11c+/B220+ pDC cells in psoriatic plaque lesion at 0.05% applied tropically over lesion for continuous 29 days by flow cytometric analysis (reference value: 4.97%); type: functional
Mus musculus [11] = species on record: Mus musculus; assay: Antipsoriatic activity in K14-VEGF transgenic mouse model of psoriasis assessed as lower left quadrant FLT3+/CD11c+/MHC-II+ mDC cells in psoriatic plaque lesion at 0.05% applied tropically over lesion for continuous 29 days by flow cytometric analysis (reference value: 0%)
Mus musculus [12] = species on record: Mus musculus; assay: Antipsoriatic activity in K14-VEGF transgenic mouse model of psoriasis assessed as reduction in Baker scores at 0.05% applied tropically over lesion for continuous 29 days by H and E staining method relative to vehicle control; type: functional, organism-based; in short: as §2

## CC(C)(C)c1cc(NC(=O)Nc2ccc(Oc3ncnc4[nH]ncc34)c(F)c2)no1
Mus musculus [1]
  Activity: 2.1%
Mus musculus [2]
  Activity: 94%
BMDC
  inhibition: Active
Mus musculus [3]
  Activity: 79%
Mus musculus [4]
  Activity: 89.5%
Mus musculus [5]
  Activity: 0%
Mus musculus [6]
  Activity: Active
[7]
  inhibition: Active
[8]
  Activity: 4.63%
Mus musculus [9]
  Activity: 79.4%
Mus musculus [10]
  Activity: 11%
Mus musculus [11]
  Activity: 0%
Mus musculus [12]
  Activity: Active
